Compound activity as filed in PubChem BioAssay.
Hits are enriched below; roughly 5.7% of the tested compounds scored in any of these assays.
Beta apoptosis = beta cell apoptosis inhibition | INS-1E cytokine-induced death, ATP luminescence, 48 h; percent of positive-control rescue, neutral wells zero | protection from apoptosis, % (test concentration not listed) | hit rate 0.8% among 300,000;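 active = Every replicate reaches about 75%, or at least half do and their mean reaches it too, limit read from the data; inconclusive = At least half of replicates reach the limit but their mean does not; inactive = Under half of replicates reach the limit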;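 also: 0% = cytokine-treated negative control wells and 100% = positive control rescue; higher means more ATP so stronger rescue from cytokine killing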
SKKanGAS inh = blocks kanamycin growth of S. pyogenes SKKanGAS strain; AID 1662; hit rate 1.3% among 300,000; inhibition, % at 7.5 µM; BacTiter-Glo, 6 h;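 active = mean replicate score, as percent of positive control median, at least 50; inconclusive = mean below 50 but one replicate at or above 50; inactive = mean and every replicate below 50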;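 also: strain carries kanamycin resistance gene driven by streptokinase promoter and grows in 40 µg/ml kanamycin; loss of luminescence reflects streptokinase promoter inhibition or plain growth inhibition; 0% = median of DMSO wells and 100% = positive control at its reference dose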
Mdm2 MdmX PPI = human Mdm2/MdmX binding inhibition | hit rate 3% among 330,000 | O15151+Q00987 | inhibition, % at 8 µM | AID 485346 | SaOS-2 split-luciferase Mdm2/MdmX complementation, luminescence;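 active = inhibition of at least 50% at 8 µM in the primary screen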
T cruzi repl = T. cruzi replication inhibition; T. cruzi beta-gal in NIH3T3, luminescence, 90 h; inhibition, % (test concentration not listed); hit rate 1.4% among 300,000;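 active = mean inhibition across valid replicates above about 55%, limit read from the data; inconclusive = mean below that limit but half or more replicates reach it; inactive = mean below it, under half of replicates reach it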;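 also: signal also drops with host cell toxicity which is not excluded here; 0% = plate median of DMSO wells and 100% = zero luminescence signal; higher percent means less beta-gal luminescence so fewer parasites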
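Test system: β-gal T. cruzi (Tulahuen C4) inside NIH/3T3 cells / Quantity: 5,000 cells/well / Measured by: luminescence from GalScreen with 0.05% NP40, read after 60 min / Medium: DMEM plus 2% FBS / Measure: parasite load inhibition, % / Reagent: Tulahuen C4 trypomastigotes, 5000/well / Schedule: co-culture of at least 90 h after 3 h attachment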
Calb FLC = C. albicans growth modulation with fluconazole; hit rate 0.57% among 300,000; C. albicans CaCi-2 (fluconazole-resistant clinical isolate) + fluconazole, Alamar Blue growth, 48 h; growth inhibition, % (no concentration beside the values);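 active = growth inhibition above about 58% in most replicates, limit read from the data, passing the limit was not always enough; inconclusive = exactly half the replicates above a set limit; inactive = most replicates below a set limit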;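 also: all wells also contain fluconazole at 8 µg/ml as a sub-toxic cotreatment; 0% = median of DMSO wells and 100% = median of geldanamycin control wells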
CSC inhib = blocks cancer stem cells; inhibition, % at 7.5 µM; hit rate 1.1% among 300,000; cancer stem cell-like cells viability, luminescence; in the data active = inhibition above about 75%; inconclusive = no clear call, values can overlap the other calls; tested in HMLE shEcad cells
* marks the source's active call; other numbers are inactive results; ? = inconclusive; · = not tested or not shown; + = active, no number.

SMILES	Beta apoptosis	SKKanGAS inh	Mdm2 MdmX PPI	T cruzi repl	Calb FLC	CSC inhib
Cc1ccccc1/C=C/c1cc[n+](C)cc1	1	-1	11	-3	-6	-2
CC(C)C(=O)NNc1ccccc1	-1	-2	9	6	5	-2
CC(C)(C)NC(=O)CN(Cc1ccco1)C(=O)CCC(=O)Nc1nccs1	-4	-9	-11	-6	-1	-4
Oc1ccc(N=Nc2ccc3c(c2)OCCO3)c(O)c1	4	-4	-76	-12	3	84*
Cc1ccc(C(=O)C[n+]2cccc3cc(C)ccc32)cc1	6	-2	11	58*	-7	-4
COc1ccc(/C=N/Nc2nn3cnnc3c3ccccc23)cc1	-2	4	3	12	-4	10
CCCCNC(=O)c1cccc(S(=O)(=O)N2CC3(C)CC2CC(C)(C)C3)c1 (stereo not given)	12	·	25	·	·	·
Cc1cccc(C(=O)Nc2nsc(N)n2)c1	2	2	-6	-14	-4	-8
COc1cc(/C=C/c2cc[n+](C)cc2)ccc1OCC(=O)Nc1ccc(Cl)c(Cl)c1	31	60*	49	12	7	·
COc1ccc(OC)c(/C=C2\S/C(=N/NC(=O)c3ccc4ccccc4c3)NC2=O)c1	0	106*	·	3	-4	106*
O=Nc1ccc(O)c2ncccc12	43	4	34	22	-11	37
CCN(CC)S(=O)(=O)c1cccc(C(=O)N/N=C/c2ccc([N+](=O)[O-])o2)c1	-1	7	20	56*	-2	12
CCOC(=O)/C=C/[C@H]1CC(c2ccccc2)(c2ccccc2)CO1	1	·	31	·	·	10
Cc1ccccc1CSc1nnc(NC(=O)C2COc3ccccc3O2)s1 (stereo not given)	-7	18	-1	-6	26	·
O=C(NCCCn1ccnc1)c1ccc(N2CCCCCC2)c([N+](=O)[O-])c1	95*	-9	5	16	12	60
COc1ccc(OCc2cc(C(=O)N(Cc3nccn3C)C(C)C)no2)c2ccccc12	-4	3	-16	18	6	-5
COc1ccc(CNc2ccc(Cl)cc2)cc1Cn1ccnc1	6	19	-15	59*	16	66
Cc1ccc(C(=O)NC(=S)Nc2ccc(-c3ccc(CO)o3)cc2)cc1	-3	61*	30	-16	-5	16
CCCCc1nnc(NC(=O)C(C)Sc2nc(N)cc(=O)[nH]2)s1 (stereo not given)	-1	-3	-35	-12	76*	-2
NC(=NC(=O)c1ccc(OC(F)(F)F)cc1)c1ccc(C(F)(F)F)cn1	-8	-2	12	-3	-2	3
CCOc1ccc2nc(NC(=O)CN3CCC(n4nnc5cc(C(F)(F)F)ccc54)CC3)sc2c1	4	52*	17	30	-3	-16
CCC1CCCCN1CCCNC(=O)c1ccc(CS(=O)(=O)c2ccccc2C)o1 (stereo not given)	-1	-4	-4	16	-8	-13
CCOc1ccc(Cl)cc1S(=O)(=O)n1cnc2cc(C)c(C)cc21	-4	52*	41	16	24	13
Cc1ccc(O)c(O)c1	-9	1	32	-29	-4	8
CCN(CC)CCN(C(=O)c1ccc(S(=O)(=O)N(C)C2CCCCC2)cc1)c1nc2ccc(OC)cc2s1	-1	33	13	65*	-6	4
SMILES	Beta apoptosis	SKKanGAS inh	Mdm2 MdmX PPI	T cruzi repl	Calb FLC	CSC inhib
CCN(CC)CCSc1nnc2c3ccccc3n(Cc3ccccc3)c2n1	-1	-1	26	69*	-10	79*
COc1ccc(NS(=O)(=O)c2ccc3nc(COc4cccc5ccccc45)[nH]c3c2)cc1	32	71*	33	32	32	80*
Nc1nonc1C(=O)NCCN=Cc1cc(Cc2ccccc2)cc(Br)c1O	-3	52*	22	-28	-2	·
Cc1ccc(NC(=O)c2c(C(F)(F)F)nn(C)c2SCc2ccc(Cl)cc2)cc1C	7	34	13	65*	12	31
O=C(c1ccc([N+](=O)[O-])o1)N1CCc2ccccc2C1	3	19	18	57*	-3	-17
CC1CCc2[nH]c3ccc(C(=O)N4CCCC(C(F)(F)F)C4)cc3c2C1 (stereo not given)	6	1	15	26	18	18
O=C(Cc1ccc(Cl)cc1)Nc1ccc2c(c1)C(=O)NC2=O	119*	2	18	-7	5	91*
Cc1ccc(CNC(=O)CCC2CCCN(Cc3cccc4ncccc34)C2)o1 (stereo not given)	-9	-7	10	66*	2	0
CCOC(=O)N1CCN(C(=O)c2ccc3c(c2)NC(=O)/C(=C\c2cccc(C)c2)S3)CC1	10	92*	26	21	-1	33
CCOCCc1nnc(NC(=O)CCC2CCCCC2)s1	-6	7	18	9	-11	-16
CC(C)CCNC(=O)c1cn(CC(C)C)c(=O)c2c1c1ccccc1n2C	-13	2	-10	20	4	6
CCCCC/C=C/C1=CC(=O)C[C@H](c2ccc(OC)cc2)C1	-2	·	2	·	·	13
Cn1c(=O)c2c(nc(SCc3ccccc3)n2Cc2ccc(Cl)cc2)n(C)c1=O	21	80*	18	10	0	-15
Cc1ccc(C(=O)N/N=C\c2ccc([N+](=O)[O-])s2)cn1	6	5	27	?	-5	17
Cc1ccc(C(=O)N2CCCC2)cc1S(=O)(=O)N1CCOCC1	-3	-8	-1	3	-7	-5
CC(C)NC(=O)NC(=O)CSc1nnc(COc2ccccc2F)n1C(C)C1CC2CCC1C2 (stereo not given)	·	51*	32	42	17	·
O=C(OCC(=O)N1CCN(C(=O)c2ccco2)CC1)c1cc(F)c(F)cc1Cl	-2	·	5	·	·	8
O=C(CCc1nnc2n(Cc3ccccc3)c(=O)c3ccccc3n12)NCCN1CCOCC1	-4	7	17	-1	-1	0
Oc1c(Cl)cc(Cl)cc1C1Nc2ccccc2-n2cccc21 (stereo not given)	0	1	-13	-5	-4	3
O=c1c2c(nc3c(-c4ccc(Cl)cc4)c[nH]n13)CCC2	21	66*	35	-128	-3	7
C/C(=N\Nc1nc(-c2ccccc2)cs1)c1cccs1	8	10	-35	1	-2	25
NC(=S)N/N=C/c1ccc(-n2nncc2-c2ccc(Cl)cc2)cc1	·	-1	41	57*	5	-7
COc1cc2c(cc1OC)[C@@H]1Cc3ccc(OC)c(OC)c3CN1CC2	-15	-4	24	56*	-8	-11
O=C(O)CCn1cc(/C=C\C(=O)c2ccc(Cl)cc2)c(-c2cccc(Br)c2)n1	-12	79*	24	-5	4	55
N#Cc1c(C(F)(F)F)cc(-c2ccco2)nc1SCc1ccccn1	·	4	17	19	-3	-15
CCCn1c(SCC(=O)N2CCN(CC)CC2)nc2c1c(=O)n(C)c(=O)n2C	-6	1	25	-2	-2	-4
